{"data": "Assay results of several laboratories", "SCTR": "Secretin receptor (SCTR, Homo sapiens, UniProt P47872)", "DHODH": "Dihydroorotate dehydrogenase (quinone), mitochondrial (DHODH, Homo sapiens, UniProt Q02127)", "PIK3CG": "Phosphatidylinositol 4,5-bisphosphate 3-kinase catalytic subunit gamma isoform (PIK3CG, Homo sapiens, UniProt P48736)", "note": "Protocols differ between the studies behind these lines."}
{"target": "SCTR", "assay": "cAMP, agonist, TR-FRET", "measurement": "EC50", "result": "700 nM", "Compound": "CC1=NN(/C(=N/c2nnc(C)s2)Nc2ccc(C)c(C)c2)C(c2ccc(-c3ccccc3)cc2)S1 (centres unmarked)"}
{"target": "DHODH", "assay": "enzyme activity, inhibitor, absorbance", "measurement": "IC50", "result": "4000 to 6000 nM", "Compound": "CC[C@@](O)(c1cnc(C(F)(F)F)c(Cl)c1)c1c2ncn(C3CC3)c(=O)c2nn1C"}
{"target": "PIK3CG", "assay": "enzyme activity, inhibitor, ADP detection", "measurement": "IC50", "result": "197 nM", "Compound": "COc1cc2ncnc(Nc3ccc4c(c3)/C(=C/c3cccc(Cl)c3)C(=O)N4C)c2cc1OC"}
{"target": "SCTR", "assay": "cAMP, agonist, TR-FRET", "measurement": "EC50", "result": "> 50000 nM", "Compound": "Cc1ccc(N/C(=N\\c2nnc(C(C)(C)C)s2)N2N=C(C(C)(C)C)SC2c2cc(F)c(F)c(F)c2)cc1C (centres unmarked)"}
{"target": "DHODH", "assay": "enzyme activity, inhibitor", "measurement": "IC50", "result": "30000 nM", "Compound": "Cc1nn(C2CC2)c(=O)c2nn(C)c(Cc3ccc(C(F)(F)F)c(C#N)c3)c12"}
{"target": "SCTR", "assay": "cAMP, agonist, TR-FRET", "measurement": "EC50", "result": "> 50000 nM", "Compound": "CCCc1ccc(/N=C(/Nc2nnc(C)s2)N2N=C(C)SC2c2ccc(C)cc2)cc1 (centres unmarked)"}
{"target": "DHODH", "assay": "enzyme activity, inhibitor, absorbance", "measurement": "IC50", "result": "> 100000 nM", "Compound": "CCn1cc(C2CC2)c2c(CN3CCC(F)(F)C(C)(C)C3)n(C)nc2c1=O"}
{"target": "Serine hydroxymethyltransferase, mitochondrial (SHMT2, Homo sapiens, UniProt P34897)", "assay": "binding, MST", "measurement": "Kd", "result": "2110 nM", "Compound": "CC(=O)N(CC#Cc1cccc(C(N)=O)c1)C[C@H]1C[C@@H](n2ccc3c(Cl)ncnc32)[C@H](O)[C@@H]1O"}
{"target": "SCTR", "assay": "cAMP, agonist, TR-FRET", "measurement": "EC50", "result": "19800 nM", "Compound": "CC1=NN(/C(=N\\c2ccccc2F)Nc2nnc(C)s2)C(c2ccc(C)cc2)S1 (centres unmarked)"}
{"target": "PIK3CG", "assay": "enzyme activity, inhibitor, ADP detection", "measurement": "IC50", "result": "113 nM", "Compound": "Cc1nc(Nc2ccc3c(c2)/C(=C/c2ccccc2)C(=O)N3C)c2ccccc2n1"}
{"target": "DHODH", "assay": "enzyme activity, inhibitor", "measurement": "IC50", "result": "> 100000 nM", "Compound": "CCn1ncc2c([C@](O)(c3ccc(C(F)(F)F)c(Cl)c3)C3CC3)n(C)nc2c1=O"}
{"target": "PIK3CG", "assay": "enzyme activity, inhibitor, ADP detection", "measurement": "IC50", "result": "389 nM", "Compound": "Cc1nc(Nc2ccc3c(c2)C(C)(C)C(=O)N3C)c2ccccc2n1"}
{"target": "DHODH", "assay": "enzyme activity, inhibitor", "measurement": "IC50", "result": "> 100000 nM", "Compound": "CCn1cc(C)c2c(C(O)c3ccc(Cl)c(F)c3)n(C)nc2c1=O (centres unmarked)"}
{"target": "PIK3CG", "assay": "enzyme activity, inhibitor, ADP detection", "measurement": "IC50", "result": "134 nM", "Compound": "Cc1nc(Nc2ccc3c(c2)C(C)(C)C(=O)N3)c2ccccc2n1"}
{"target": "DHODH", "assay": "enzyme activity, inhibitor, absorbance", "measurement": "IC50", "result": "1400 nM", "Compound": "Cc1noc(C)c1-c1cc(Cl)c(Nc2ccccc2C(=O)O)c(Cl)c1"}
{"target": "PIK3CG", "assay": "enzyme activity, inhibitor, ADP detection", "measurement": "IC50", "result": "109 nM", "Compound": "COc1cc2ncnc(Nc3ccc4c(c3)/C(=C/c3ccccc3)C(=O)N4)c2cc1OC"}
{"target": "PIK3CG", "assay": "enzyme activity, inhibitor, ADP detection", "measurement": "IC50", "result": "> 10000 nM", "Compound": "Cc1cc([C@@H](C)Nc2ccccc2C(=O)O)c2nc(N3CCC(F)(F)CC3)c(C#N)c(=O)n2c1"}
